Data published in ChEMBL document CHEMBL1144383, “A new development of matrix metalloproteinase inhibitors: twin hydroxamic acids as potent inhibitors of MMPs” (Bioorg Med Chem Lett, 2005).

Assays:
[1] = target: Matrix metalloproteinase-9 (Homo sapiens, UniProt P14780); assay: Inhibition of Matrix metalloprotease-9 in MMPi assay
[2] = target: Matrix metalloproteinase-14 (Homo sapiens, UniProt P50281); assay: Inhibition of Matrix metalloprotease-14 in MMPi assay
[3] = target: T1, Interstitial collagenase (Homo sapiens, UniProt P03956); assay: Inhibition of Matrix metalloprotease-1 in MMPi assay
T1 sequence (P03956 whole entry): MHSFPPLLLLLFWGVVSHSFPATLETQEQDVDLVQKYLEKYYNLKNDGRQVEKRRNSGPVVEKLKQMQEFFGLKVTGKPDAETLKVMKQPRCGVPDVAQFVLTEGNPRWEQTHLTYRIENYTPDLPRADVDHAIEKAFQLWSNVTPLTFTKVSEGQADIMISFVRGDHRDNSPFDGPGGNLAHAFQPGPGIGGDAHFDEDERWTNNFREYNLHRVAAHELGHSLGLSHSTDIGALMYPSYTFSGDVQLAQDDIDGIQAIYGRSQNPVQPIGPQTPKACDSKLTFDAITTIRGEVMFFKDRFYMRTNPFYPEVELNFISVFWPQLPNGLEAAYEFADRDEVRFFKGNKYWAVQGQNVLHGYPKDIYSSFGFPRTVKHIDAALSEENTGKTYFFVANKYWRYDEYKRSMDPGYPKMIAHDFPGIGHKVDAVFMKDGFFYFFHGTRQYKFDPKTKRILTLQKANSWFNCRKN

[4] = target: 72 kDa type IV collagenase (Homo sapiens, UniProt P08253); assay: Inhibition of Matrix metalloprotease-2 in MMPi assay
Sequence of 72 kDa type IV collagenase (P08253 whole entry): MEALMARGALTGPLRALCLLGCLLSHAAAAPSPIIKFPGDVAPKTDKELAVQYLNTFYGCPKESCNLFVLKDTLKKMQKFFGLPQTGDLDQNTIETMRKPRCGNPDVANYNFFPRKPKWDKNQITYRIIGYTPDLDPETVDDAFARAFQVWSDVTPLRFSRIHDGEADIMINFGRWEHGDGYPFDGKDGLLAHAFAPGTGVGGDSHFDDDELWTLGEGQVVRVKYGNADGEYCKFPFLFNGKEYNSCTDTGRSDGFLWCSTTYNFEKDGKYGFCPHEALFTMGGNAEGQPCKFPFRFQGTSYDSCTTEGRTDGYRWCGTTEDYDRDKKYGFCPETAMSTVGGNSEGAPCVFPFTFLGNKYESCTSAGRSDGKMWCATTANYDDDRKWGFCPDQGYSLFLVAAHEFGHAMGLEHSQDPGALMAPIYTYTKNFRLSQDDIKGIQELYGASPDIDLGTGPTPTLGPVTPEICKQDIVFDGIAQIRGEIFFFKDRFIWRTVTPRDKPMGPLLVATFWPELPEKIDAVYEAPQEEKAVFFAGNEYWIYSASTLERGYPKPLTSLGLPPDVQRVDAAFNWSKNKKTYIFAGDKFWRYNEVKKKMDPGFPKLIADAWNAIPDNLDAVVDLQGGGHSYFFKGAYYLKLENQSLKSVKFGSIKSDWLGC

[5] = tested on: HT-1080; assay: Cytotoxicity as percentage of dead cells at 1 uM using Trypan Blue test on HT1080 cells; format: functional, Homo sapiens
Method in brief: (§1)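 HT1080 cells stably transfected to overexpress MT1-MMP, seeded at 10⁵ cells/well and kept overnight at 37 °C. Washed free of serum, then given serum-free DMEM with insulin, transferrin and selenium. Compound added at 0, 1, 5 or 10 (micromolar) to duplicate wells for 24 h. Trypsinized cells mixed 1:1 with 0.4% trypan blue for 5 min. Blue-stained and total cells counted on haemocytometer upper and lower grids. % dead = mean of duplicates minus untreated wells.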

[6] = tested on: HT-1080; assay: Cytotoxicity as percentage of dead cells at 5 uM using Trypan Blue test on HT1080 cells; format: functional, Homo sapiens; method in brief: as §1
[7] = tested on: HT-1080; assay: Cytotoxicity as percentage of dead cells at 10 uM using Trypan Blue test on HT1080 cells; format: functional, Homo sapiens; method in brief: as §1
[8] = tested on: Matrix metalloproteinase-14; assay: Inhibition of Matrix metalloprotease-14 in MMPi assay

Sequence of Matrix metalloproteinase-9 (P14780 whole entry): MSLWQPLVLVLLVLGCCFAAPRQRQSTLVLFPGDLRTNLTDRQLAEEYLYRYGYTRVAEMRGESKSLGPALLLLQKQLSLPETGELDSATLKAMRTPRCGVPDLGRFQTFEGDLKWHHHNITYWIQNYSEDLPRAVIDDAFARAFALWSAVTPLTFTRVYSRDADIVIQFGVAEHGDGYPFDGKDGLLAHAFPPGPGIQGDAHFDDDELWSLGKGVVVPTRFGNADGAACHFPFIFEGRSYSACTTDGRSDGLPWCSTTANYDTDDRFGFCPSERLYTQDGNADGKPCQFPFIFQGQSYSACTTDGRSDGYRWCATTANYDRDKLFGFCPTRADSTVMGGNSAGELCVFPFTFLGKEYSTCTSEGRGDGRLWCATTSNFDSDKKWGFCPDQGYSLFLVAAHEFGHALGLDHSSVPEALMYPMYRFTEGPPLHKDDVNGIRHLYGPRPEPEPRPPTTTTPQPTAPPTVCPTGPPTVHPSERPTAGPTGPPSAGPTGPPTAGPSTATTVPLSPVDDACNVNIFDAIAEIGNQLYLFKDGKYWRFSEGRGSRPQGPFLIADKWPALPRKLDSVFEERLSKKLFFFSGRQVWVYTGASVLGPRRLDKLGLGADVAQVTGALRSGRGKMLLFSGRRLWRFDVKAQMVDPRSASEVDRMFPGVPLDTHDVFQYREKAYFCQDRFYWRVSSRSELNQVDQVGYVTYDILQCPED

Row | IC50 [1] | IC50 [2] | IC50 [4] | SMILES | IC50 [3] | Dead cells [5] | Dead cells [6] | Dead cells [7] | IC50 [8]
1 | 0.983 µM | 1.49 µM | 0.197 µM | CC(C)ON([C@H](CCNC(=O)c1cccc(C(=O)NCC[C@H](C(=O)NO)N(OC(C)C)S(=O)(=O)c2ccc(-c3ccccc3)cc2)c1)C(=O)NO)S(=O)(=O)c1ccc(-c2ccccc2)cc1 | 10 µM |  |  |  | 
2 |  |  |  | CC(C)ON([C@H](CCNC(=O)OCc1ccccc1)C(=O)NO)S(=O)(=O)c1ccc(-c2ccccc2)cc1 | > 3 µM | 4% | 20% | 35% | 
3 | > 30 µM |  | > 1 µM | CC(C)ON([C@H](CCNC(=O)c1cccc(C(=O)NCC[C@H](C(=O)O)N(OC(C)C)S(=O)(=O)c2ccc(-c3ccccc3)cc2)c1)C(=O)O)S(=O)(=O)c1ccc(-c2ccccc2)cc1 |  |  |  |  | 

Row | SMILES | IC50 [1] | IC50 [2] | IC50 [4] | IC50 [3] | Dead cells [5] | Dead cells [6] | Dead cells [7] | IC50 [8]
4 | CC(C)ON([C@H](CCNC(=O)CCCNC(=O)c1cccc(C(=O)NCCCC(=O)NCC[C@H](C(=O)NO)N(OC(C)C)S(=O)(=O)c2ccc(-c3ccccc3)cc2)c1)C(=O)NO)S(=O)(=O)c1ccc(-c2ccccc2)cc1 | 0.0083 µM |  | 0.0098 µM | 0.397 µM | 0% | 5% | 10% | 0.034 µM
